Screening results from PubChem BioAssay.
Only some compounds are listed: those with a hit (about 4.5% of all), similar ones and a draw of the others.
p97 inhibitor: blocks human p97 ATPase activity | P55072 | recombinant p97 ATPase, Kinase-Glo ATP luminescence, 3 h | inhibition, % at 8 µM | 220,000 compounds, 0.42% hits | AID 1481; in the data active = inhibition above about 15%
CHOP inh: blocks CHOP induction under ER stress. CHO-K1 CHOP-promoter luciferase, tunicamycin-induced, 15-18 h. inhibition, % at 10 µM. 220,000 compounds, 3.8% hits. AID 2732;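 active = compounds that reduced the stress-induced luciferase reporter signal by more than about 70% of percent inhibition, limit read from the data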
HCV NS3 hel inh: blocks Hepatitis C virus NS3 helicase unwinding; inhibition, % at 10.9 µM; NS3 helicase DNA unwinding, Cy5 molecular beacon fluorescence; 290,000 compounds, 0.56% hits;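 active = inhibition above the mean of all tested compounds plus 3 SD, set per campaign, cut at about 35% in these data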
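Assay system – hepatitis C virus NS3 helicase domain fragment enzyme · Buffer or medium – MOPS pH 6.5, MgCl2, DTT, Tween20, BSA · Reagent – Cy5/quencher beacon DNA duplex and ATP to start · Compound – single 10.9 µM dose · Timing – 1 h at 25 °C · Technique – Cy5 beacon fluorescence read at start and 1 h · Measure – % inhibition of unwinding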
CHOP UPR activ: apoptotic UPR (CHOP) activation | CHO-CHOP luciferase reporter, luminescence; percent of tunicamycin response over DMSO baseline | activation, % at 10 µM | 330,000 compounds, 0.34% hits;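 active = at 10 µM dose, activation of 40% or more, normalized to positive control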
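System: CHO-CHOP luciferase reporter cell line | Buffer or medium: F12 medium containing 10% fetal bovine serum | Doses: One dose, 10 µM in 0.5% DMSO | Times: 6 h compound exposure at 37 °C after overnight seeding | Signal: Luciferase luminescence | Read-out: % activation vs tunicamycin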
PfM18AAP inh-1: PfM18AAP enzyme inhibition | recombinant PfM18AAP, H-Glu-NHMec fluorogenic cleavage | inhibition, % at 7.35 µM | 290,000 compounds, 1.2% hits | AID 1822;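 active = inhibition above the campaign mean inhibition over all tested compounds plus 3 SD, cut at about 28% in these data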
UPR XBP1 act: activators of adaptive arm of unfolded protein response (XBP1); activation, % at 20 µM; 330,000 compounds, 0.33% hits; CHO-XBP1 luciferase reporter, IRE1-XBP1 UPR activation, luminescence; percent of tunicamycin response, DMSO as zero; AID 463104;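 active = versus positive control, 20 µM dose yields 30% or more activation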
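Material: CHO-XBP1 cells stably carrying IRE1-XBP1-driven luciferase reporter / Amount: 1000 cells per well / Compound: 20 µM, 1% DMSO / Times: 6 h treatment, 37 °C / Detection: luciferase luminescence / Measure: % activation of reporter signal versus tunicamycin and DMSO controls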
NS3 helicase cf: confirmation of Hepatitis C virus NS3 helicase inhibitors; NS3 helicase DNA unwinding, Cy5 molecular beacon fluorescence; shares compounds with HCV NS3 hel inh; inhibition, % at 10.9 µM; 1,600 compounds, 31% hits;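 active = inhibition above the mean of all tested compounds plus 3 SD, cutoff set per campaign, cut at about 36% in these data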
DNA FID counter: counter-screen for HCV NS3 helicase inhibitors: DNA intercalator displacement | shares compounds with HCV NS3 hel inh | DNA fluorescent intercalator displacement, fluorescence | inhibition, % at 7.9 µM | 1,600 compounds, 4% hits | AID 1945; in the data active = inhibition above about 37%;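 also: higher means more displacement of ethidium bromide from the DNA hairpin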
PfM18AAP inh-2: PfM18AAP inhibition, confirmation; shares compounds with PfM18AAP inh-1; recombinant PfM18AAP, H-Glu-NHMec fluorogenic cleavage; inhibition, % at 7.35 µM; 2,400 compounds, 28% hits;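 active = mean inhibition over replicate wells above the hit cutoff set for the earlier primary screen, cut at about 29% in these data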
CTSL1 confirm: counter-screen for PFM18AAP inhibitors: confirmation of human cathepsin L inhibitors; shares compounds with PfM18AAP inh-1; purified cathepsin L1, Z-Leu-Arg-MCA fluorescence; 2,400 tested, under 10 active; inhibition, % at 5.96 µM; AID 2178;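 active = average inhibition across replicates above the hit cutoff set in the earlier primary screen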
Target sequence (P07711 whole entry, looked up): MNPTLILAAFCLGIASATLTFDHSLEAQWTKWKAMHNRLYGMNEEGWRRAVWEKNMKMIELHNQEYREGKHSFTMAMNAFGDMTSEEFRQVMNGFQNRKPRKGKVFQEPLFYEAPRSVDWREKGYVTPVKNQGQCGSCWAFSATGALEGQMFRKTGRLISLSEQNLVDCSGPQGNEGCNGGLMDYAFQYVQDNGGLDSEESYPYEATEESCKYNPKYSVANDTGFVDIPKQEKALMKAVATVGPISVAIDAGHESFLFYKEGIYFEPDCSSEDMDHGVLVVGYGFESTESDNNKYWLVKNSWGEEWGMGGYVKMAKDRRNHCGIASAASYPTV
CHOP confirm: confirmation of CHOP induction inhibitors. shares compounds with CHOP inh. 2,100 compounds, 45% hits. inhibition, % at 10 µM. CHO-CHOP promoter luciferase reporter, tunicamycin-induced, luminescence. AID 504437;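 active = mean of three repeat readings of reporter signal inhibition above a set limit, cut at about 70% in these data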
CHOP UPR conf: confirmation of apoptotic unfolded protein response (CHOP) activators; shares compounds with CHOP UPR activ; CHO-CHOP cells, CHOP-luciferase reporter luminescence; percent of tunicamycin response, DMSO as zero; activation, % at 10 µM; 1,000 compounds, 64% hits; in the data active = activation above about 33%
XBP1 UPR conf: adaptive UPR (XBP1) activation, confirmed; shares compounds with UPR XBP1 act; CHO-XBP1 IRE1-XBP1 luciferase reporter, luminescence; 1,000 compounds, 63% hits; activation, % at 20 µM;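 active = reporter signal at least 30% of the positive control's activation in two or more of four replicate wells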
Numbers stand for hits.

`COc1cccc(NP(=O)(Oc2ccccc2)Oc2ccccc2)c1` gave p97 inhibitor inactive, CHOP inh inactive, HCV NS3 hel inh inactive, CHOP UPR activ inactive, PfM18AAP inh-1 inactive and UPR XBP1 act inactive.
For CCOc1ccccc1N=C1SCCCN1C the results were p97 inhibitor inactive, CHOP inh inactive, HCV NS3 hel inh inactive, CHOP UPR activ inactive, PfM18AAP inh-1 inactive and UPR XBP1 act inactive.
`CS(=O)(=O)NNP(=O)(NNS(C)(=O)=O)NC(=O)c1ccc(Br)cc1` gave p97 inhibitor inactive, CHOP inh inactive, HCV NS3 hel inh inactive, CHOP UPR activ inactive, PfM18AAP inh-1 inactive and UPR XBP1 act inactive.
Screening O=C1NC(=S)NC(=O)C1=Cc1ccc(Br)s1 returned HCV NS3 hel inh 45, CHOP UPR activ 72, PfM18AAP inh-1 inactive, UPR XBP1 act inactive, NS3 helicase cf 56, DNA FID counter inactive and CHOP UPR conf 119.
For O=C1CCCN1c1ccc(S(=O)(=O)O)cc1 (tested in a mixture with another compound) the results were p97 inhibitor inactive, CHOP inh inactive, HCV NS3 hel inh inactive, CHOP UPR activ inactive, PfM18AAP inh-1 80, UPR XBP1 act inactive, PfM18AAP inh-2 79 and CTSL1 confirm inactive.
For c1ccc2sc(C3(N4CCCCC4)CCCCC3)cc2c1 the results were CHOP inh inactive.
For O=C1NC(=O)N(Cc2ccccc2)C(=O)/C1=C\c1ccco1 the results were p97 inhibitor inactive, CHOP inh 106, HCV NS3 hel inh 39, CHOP UPR activ inactive, PfM18AAP inh-1 inactive, UPR XBP1 act 71, NS3 helicase cf inactive, DNA FID counter inactive, CHOP confirm inactive and XBP1 UPR conf 29.
For N#Cc1c(/N=C/c2ccc(O)cc2O)sc2c1C1CCN2CC1 the results were p97 inhibitor inactive, CHOP inh inactive, HCV NS3 hel inh inactive, CHOP UPR activ inactive, PfM18AAP inh-1 40, UPR XBP1 act inactive, PfM18AAP inh-2 inactive and CTSL1 confirm inactive.
CC1(C)CN=C(Nc2ccc(F)c(Cl)c2)S1 was read as p97 inhibitor inactive, CHOP inh inactive, HCV NS3 hel inh inactive, CHOP UPR activ inactive, PfM18AAP inh-1 inactive and UPR XBP1 act inactive.
Cc1nc2ccc(P(=O)(O)O)cc2s1 was read as p97 inhibitor inactive, CHOP inh inactive, HCV NS3 hel inh inactive, CHOP UPR activ inactive, PfM18AAP inh-1 50, UPR XBP1 act inactive, PfM18AAP inh-2 inactive and CTSL1 confirm inactive.
`Cc1cc(C)cc(N2C(=O)NC(=O)/C(=C\C=C\c3ccco3)C2=O)c1` gave p97 inhibitor inactive, CHOP inh 107, HCV NS3 hel inh 54, PfM18AAP inh-1 inactive, NS3 helicase cf inactive, DNA FID counter inactive and CHOP confirm inactive.
`CC(C)(O)[C@@H]1[C@H]2OC(=O)[C@@H]1[C@]1(O)C[C@H]3O[C@]34C(=O)O[C@H]2[C@]14C` (tested in a mixture with another compound) gave CHOP inh inactive, CHOP UPR activ inactive and UPR XBP1 act inactive.
For Cc1ccc(N2C(=O)NC(=O)/C(=C/C=C/c3ccco3)C2=O)cc1 the results were p97 inhibitor inactive, CHOP inh 101, HCV NS3 hel inh 39, CHOP UPR activ 168, PfM18AAP inh-1 inactive, UPR XBP1 act inactive, NS3 helicase cf inactive, DNA FID counter inactive and CHOP UPR conf 119.
CCCCn1c(O)c(C=NCCCn2ccnc2)c(=O)[nH]c1=O was read as p97 inhibitor inactive, CHOP inh inactive, HCV NS3 hel inh inactive, CHOP UPR activ inactive, PfM18AAP inh-1 inactive and UPR XBP1 act inactive.
Screening O=c1ccc2cc(O[C@@H]3O[C@@H](CO)[C@H](O)[C@@H](O)[C@@H]3O)c(O)cc2o1 returned HCV NS3 hel inh inactive, CHOP UPR activ inactive, PfM18AAP inh-1 32, UPR XBP1 act inactive, PfM18AAP inh-2 inactive and CTSL1 confirm inactive.
`Cc1ccc2c(c1)CC1(CN2C)C(=O)NC(=O)N(c2ccccc2C)C1=O` (configuration not stated) gave p97 inhibitor inactive, CHOP inh inactive, HCV NS3 hel inh inactive, CHOP UPR activ inactive, PfM18AAP inh-1 inactive and UPR XBP1 act inactive.
CCN(CC)P(=S)(c1c(C)nc2ccccn12)c1c(C)nc2ccccn12 was read as p97 inhibitor inactive, CHOP inh inactive, HCV NS3 hel inh inactive, CHOP UPR activ inactive, PfM18AAP inh-1 32, UPR XBP1 act inactive, PfM18AAP inh-2 inactive and CTSL1 confirm inactive.
For Cc1cccc(-n2c(/C=C/c3ccc([N+](=O)[O-])o3)nc3ccccc3c2=O)c1 the results were p97 inhibitor inactive, CHOP inh inactive, HCV NS3 hel inh 61, CHOP UPR activ 43, PfM18AAP inh-1 inactive, UPR XBP1 act inactive, NS3 helicase cf inactive, DNA FID counter inactive and CHOP UPR conf 37.
`C=CCn1c(O)c(C(CC)=Nc2ccc(N(C)C)cc2)c(=O)[nH]c1=O` gave p97 inhibitor inactive, CHOP inh inactive, HCV NS3 hel inh inactive, CHOP UPR activ inactive, PfM18AAP inh-1 52, UPR XBP1 act inactive, PfM18AAP inh-2 inactive and CTSL1 confirm inactive.
`O=C1NC(=O)C(=Cc2cc3c(cc2[N+](=O)[O-])OCO3)C(=O)N1` gave p97 inhibitor inactive, CHOP inh inactive, HCV NS3 hel inh inactive, CHOP UPR activ inactive, PfM18AAP inh-1 40, UPR XBP1 act inactive, PfM18AAP inh-2 inactive and CTSL1 confirm inactive.
O=C(NC1(C(F)(F)F)Oc2ccccc2O1)N1CCC2(CC1)OCCO2 was read as p97 inhibitor inactive, CHOP inh inactive, HCV NS3 hel inh inactive, CHOP UPR activ inactive, PfM18AAP inh-1 71, UPR XBP1 act inactive, PfM18AAP inh-2 68 and CTSL1 confirm inactive.
